Only some compounds are listed: those with a hit (about 3.6% of all), similar ones and a draw of the others.
CSC inhib = blocks cancer stem cells; actives 1.1% (n = 300,000); inhibition, % at 7.5 µM; AID 2717; cancer stem cell-like cells viability, luminescence; in the data active = inhibition above about 75%; tested in HMLE shEcad cells
HIF activator = HIF pathway transcriptional activation | AID 1910 | actives 0.32% (n = 300,000) | U2OS HRE-luciferase reporter, luminescence; normalized: DMSO 0%, desferrioxamine 100% | activation, % at 7.5 µM (by protocol);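 active = mean activation of at least 10% of the iron chelator positive control signal, with at least half of replicates also reaching 10%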
Beta apoptosis = blocks beta cell apoptosis; INS-1E cytokine-induced death, ATP luminescence, 48 h; percent of positive-control rescue, neutral wells zero; protection from apoptosis, % (no concentration beside the values); actives 0.8% (n = 300,000); AID 435005;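 active = Every replicate reaches about 75%, or at least half do and their mean reaches it too, limit read from the data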;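 also: 0% = cytokine-treated negative control wells and 100% = positive control rescue; higher means more ATP so stronger rescue from cytokine killing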
PfHsp90 set2 = reduces growth (ATP signal) of yeast expressing P. falciparum Hsp90. S. cerevisiae expressing PfHsp90, BacTiter-Glo ATP, 48 h; yeast lacking PDR1 and PDR3 efflux regulators. inhibition, % at 9.4 µM. actives 0.32% (n = 310,000);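 active = every replicate shows inhibition above about 80%, whatever the replicate mean, limit read from the data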;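 also: 0% = DMSO neutral controls and 100% = 20 µM radicicol positive controls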
T cruzi repl = T. cruzi replication inhibition; T. cruzi beta-gal in NIH3T3, luminescence, 90 h; actives 1.4% (n = 300,000); inhibition, % (concentration not given with the values);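 active = mean inhibition across valid replicates above about 55%, limit read from the data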;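 also: signal also drops with host cell toxicity which is not excluded here; 0% = plate median of DMSO wells and 100% = zero luminescence signal; higher percent means less beta-gal luminescence so fewer parasites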
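System – NIH/3T3 host cells with β-galactosidase reporter T. cruzi · Doses – single 50 nL compound addition per well in DMSO · Reagent – 5000 T. cruzi trypomastigotes/well · Medium – Low-serum DMEM with 2% FBS · Timing – ≥90 h infection period, 3 h prior cell attachment · Evaluation – parasite load inhibition, % · Technique – GalScreen luminescence, 60 min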
SKKanGAS inh = SKKanGAS growth inhibition | S. pyogenes SKKanGAS, kanamycin growth, BacTiter-Glo, 6 h | inhibition, % at 7.5 µM | actives 1.3% (n = 300,000) | AID 1662;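 active = mean replicate score, as percent of positive control median, at least 50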;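 also: strain carries kanamycin resistance gene driven by streptokinase promoter and grows in 40 µg/ml kanamycin; loss of luminescence reflects streptokinase promoter inhibition or plain growth inhibition; 0% = median of DMSO wells and 100% = positive control at its reference dose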
Starred values were filed as active, the others as inactive; ? = inconclusive; / = not tested or not shown.

SMILES | CSC inhib | HIF activator | Beta apoptosis | PfHsp90 set2 | T cruzi repl | SKKanGAS inh
O=C(Nc1ccc([N+](=O)[O-])cc1)c1cc(Cl)sc1Cl | -16.4 | 0.7 | / | 3.8 | -10.8 | 5.8
CC1=[N+](C)c2ccc3ccccc3c2C1(C)C | 102.8* | 0.5 | 98.5* | 9.0 | 69.4* | 2.7
O=C(Cn1cc(F)c(=O)[nH]c1=O)NCCO | / | 0.0 | -4.7 | -8.6 | -1.4 | -14.8
NC(=O)N/N=C\c1cc(Br)ccc1O | / | -0.2 | / | -7.0 | -3.3 | -1.7
Cc1cc(C)nc(NC(=O)/C=C/c2ccc3c(c2)OCO3)c1 | 84.5* | 7.8 | 10.4 | 1.4 | 0.2 | 7.1
COc1ccc(OC)c(NC(=S)N2c3ccccc3CC2C)c1 (stereo not drawn) | -10.3 | -0.2 | -0.8 | -15.9 | -20.3 | 16.4
Cc1cc(C)c2nc(N3CCCC(C(=O)N4CCN(c5ncccn5)CC4)C3)sc2c1 (stereo not drawn) | 75.4* | 0.0 | 13.2 | / | 11.4 | 12.6
CCN(CC)P(=O)(Nc1cccc(C(F)(F)F)c1)c1ccc(N(C)C)cc1NC(=O)c1ccco1 (stereo not drawn) | 2.3 | -1.4 | 9.8 | -37.4 | 55.0* | 13.3
O=C(NNc1nc2ccc(Cl)cc2s1)c1cc(-c2cccs2)nc2ccccc12 | 109.5* | 0.3 | 6.5 | 102.8* | -30.1 | 87.8*
N=c1c(S(=O)(=O)c2ccc(Cl)cc2)cc2c(=O)n3ccccc3nc2n1CCN1CCOCC1 | -1.3 | -0.3 | -2.7 | 11.4 | 2.8 | -0.1
Cc1cc(N2C(=O)C(O)=C(C(=O)c3cc4ccccc4o3)C2c2cccs2)no1 (stereo not drawn) | -18.7 | 1.9 | -0.1 | 13.9 | -21.5 | 13.2
O=C(Nc1ccc2c(c1)OCCO2)c1c[nH]c(=O)n(-c2ccc(F)c(Cl)c2)c1=O | -0.4 | 0.0 | 0.2 | -3.3 | -2.8 | 15.3
CN(Cc1ccccc1)C(=O)c1ccc(S(=O)(=O)N(C)c2ccccc2)cc1 | -3.1 | / | 1.6 | 3.2 | / | /
O=C1C2C3C=CC(O3)C2C(=O)N1N=Cc1ccc2c(c1)OCO2 (stereo not drawn) | / | / | / | 18.4 | / | /
COc1ccc2c(c1)c(CC(=O)NCc1cc([N+](=O)[O-])ccc1O)c(C)n2C(=O)c1ccc(Cl)cc1 | 4.8 | -0.5 | 8.5 | -0.2 | -1.2 | 51.5*
CC(C)N1CCc2c(sc(NC(=O)CN3C(=O)c4ccccc4C3=O)c2C(N)=O)C1 | -3.7 | 0.1 | -1.3 | 5.4 | 9.9 | -14.6
CC(C)OC(=O)c1cccnc1N1CCN(c2cccc(Cl)c2)CC1 | 9.6 | -0.3 | 3.9 | -4.4 | 19.7 | 59.5*
CCN1CCN(C(=S)Nc2sc(C)c(-c3ccccc3)c2C(=O)OC)CC1 | 90.2* | 0.2 | 3.2 | 6.0 | 38.7 | 5.8
CC(=O)Nc1cc2c(cc1[N+](=O)[O-])-c1ccccc1C2=NO | / | / | / | -14.9 | / | /
O=[N+]([O-])c1ccc(/C=N/Nc2ccc3ccccc3c2)o1 | 32.3 | 0.8 | 9.2 | 10.2 | 39.1 | 18.9
COCCS(=O)(=O)N(Cc1ccccc1)[C@H](C(=O)OC)C(C)C | / | / | / | 12.4 | / | /
COc1cc2c(cc1OC)C(C)N(S(=O)(=O)c1ccc(Cl)nc1)CC2 (stereo not drawn) | 7.7 | 15.5* | 2.1 | 10.0 | -0.5 | -1.7
COc1ccc(/C(C)=N/Nc2nc(C)cc(-c3ccccc3)n2)cc1 | 5.3 | 0.0 | 82.7* | / | 41.7 | -7.3
Cc1cccc(N2CCN(S(=O)(=O)c3c(C)noc3/C=C/N(C)C)CC2)c1C | 29.3 | 0.6 | 0.0 | 111.4* | 10.5 | 15.4
O=[N+]([O-])c1ccc(S(=O)(=O)NCCS(=O)(=O)N2CCN(c3ccccc3)CC2)cc1 | -5.7 | 0.2 | 1.3 | -2.8 | 56.1* | 1.9
SMILES | CSC inhib | HIF activator | Beta apoptosis | PfHsp90 set2 | T cruzi repl | SKKanGAS inh
Cc1cc(SCC(=O)N/N=C/c2ccc(O)c(O)c2O)c(C)cc1Br | -18.7 | 36.2* | 33.4 | / | 27.6 | 69.4*
COc1cc(/C=C/C2=NC(=O)C(C)(C)O2)ccc1O | -0.5 | 0.1 | / | / | -4.9 | -4.8
Clc1ccc(-c2noc(CN(Cc3ccccn3)CC3CCCO3)n2)cc1 (stereo not drawn) | 2.8 | -0.4 | -6.6 | 27.7 | -0.2 | 23.6
O=C(c1cc2n(n1)C(C(F)(F)F)CC(c1ccco1)N2)N1CCN(c2ccccn2)CC1 (stereo not drawn) | 37.6 | -0.1 | -7.3 | 16.2 | 6.7 | 7.7
COc1ccc(N2CCN(c3c(S(=O)(=O)c4ccccc4)cnc4ccc(OC)cc34)CC2)cc1 | 27.5 | -0.3 | -2.0 | 104.3* | 8.8 | 12.1
N=c1c2c(n(Cc3cccc(Cl)c3)c3c1CCC3)CCCC2 | 8.7 | -0.1 | 94.2* | 1.0 | 58.4* | 0.0
CCc1cc2cc(C)cc(C)c2nc1SCC(=O)N1CCN(C(=O)c2ccco2)CC1 | 116.3* | / | 0.8 | -2.7 | / | /
Cc1nc2ncnn2c(C)c1C/C=C/c1ccccc1 | -16.8 | -0.8 | 0.0 | -4.3 | 2.6 | -2.1
O=C(CN1CCOCC1)N/N=C/c1ccco1 | 15.1 | -0.1 | / | -52.1 | -13.9 | 6.4
O=C(/C=C/NNC(=O)c1ccccc1)c1ccc([N+](=O)[O-])cc1 | 20.2 | 0.0 | 94.9* | -12.6 | 60.9* | 13.0
Cc1noc(C)c1NC(=O)N(C)C[C@@H]1Oc2c(NC(=O)c3ccncc3)cccc2C(=O)N([C@H](C)CO)C[C@@H]1C | -6.6 | / | 3.7 | 29.6 | / | /
CCc1cccc(OCC(=O)Nc2ccccc2N2CCCC2)c1 | -18.3 | -0.1 | 4.8 | -38.4 | 25.8 | -1.9
COc1cc(C(=O)NCc2nnc(SCC(=O)N3CCc4ccccc43)o2)cc(OC)c1OC | -12.2 | -1.3 | / | -28.9 | -0.9 | -0.6
Cc1ccc(S(=O)(=O)c2nc(NCc3ccc4c(c3)OCO4)sc2Cl)cc1 | -3.7 | 0.0 | -1.7 | -6.5 | 61.5* | 7.5
O=S(=O)(N1CCCCC1)N1CCN(CC(O)COc2ccc3cc(Br)ccc3c2)CC1 (stereo not drawn) | -13.7 | -0.3 | 12.1 | / | 55.1* | 19.6
Cc1ccc(Nc2cc(C)nc(NCc3ccccc3)n2)cc1 | ? | 0.0 | 105.1* | 4.0 | 61.2* | 0.5
COc1cc(OC)cc(C(=O)NC(=S)NNC(=O)c2cnccn2)c1 | 106.0* | -0.4 | 84.7* | 54.9 | 35.8 | 35.2
CCOC(=O)N1CCN(CC(=O)Nc2sccc2C#N)CC1 | -9.3 | 0.4 | -3.3 | -14.3 | 2.6 | 4.6
COc1ccc(-n2c(=S)[nH]c3cc(C(=O)Nc4ccccc4OC)ccc3c2=O)cc1 | -11.5 | -0.2 | 76.6* | / | -19.1 | 0.3
Cc1ccc(C(=O)Nc2nc(-c3ccccn3)cs2)o1 | 31.1 | 8.5 | 61.8 | -25.5 | 44.9 | 76.6*
C(=NN=C(NN=Cc1cccs1)NN=Cc1cccs1)c1cccs1 | / | / | / | -3.9 | / | /
Cc1ccc(S(=O)(=O)Nc2c(C)nc3nc[nH]n3c2=O)c(C)c1 | -27.8 | -0.2 | 1.8 | -16.4 | -0.6 | -7.2

Assay outcomes (PubChem)
